This passage reports EC50, Activity and Papp results from ChEMBL document CHEMBL1156035, “(3R,5S,7as)-(3,5-Bis(4-fluorophenyl)tetrahydro-1H-oxazolo[3,4-c]oxazol-7a-yl)methanol, a novel neuroprotective agent” (J Med Chem, 2009).

SMILES strings stand for the structures. Active and inactive are the calls of the source. The calls are words filed in the database; no cut-off is given here.

The nature of data set [1]: Neuroprotective effect against beta-amyloid (25-35)-induced cell death in Sprague-Dawley rat cortical neuron treated 2 hrs before beta-amyloid (25-35) challenge measured after 48 hrs by propidium iodide staining-based fluorescence microscopy. It counts as functional. The settings on record: Cortical neurone. The method, boiled down:
(§1)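 Rat cortical neurons from embryonic day 18 Sprague–Dawley fetuses, plated on poly-D-lysine and kept serum-free in DMEM/F12 with N2, were used after 5 days. Compound (0.5–60 nM) was added about 2 h before 10 μM Aβ25–35 or Aβ1–42, preaggregated 24 h at 37 °C in Tris pH 7.4. Vehicle DMSO was ≤0.04%. After 48 h, cells were stained 30 min with 20 μM propidium iodide and 150 nM calcein-AM. Live and dead cells were counted in 6–12 fields from duplicate dishes across at least two preparations (about 1500 cells). Student's t test was used.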

The species entered for data set [2] is Bos taurus. As to the kind of experiment: Induction of bovine tubulin aggregation at 100 to 400 uM after 30 mins by electron microscopy.
The species named for data set [3] is Bos taurus. As to the kind of experiment: Induction of bovine tubulin assembly assessed as microtubule formation at 100 to 400 uM after 30 mins by electron microscopy.
Data set [4] is filed under the species Bos taurus. As to the kind of experiment: Stabilization of bovine microtubule against cold-induced […] assessed as pelleted protein level at 20 uM by centrifugation assay.
For data set [5], the species on record is Bos taurus. The data set can be described thus: Displacement of [3H](3R,5S,7as)-(3,5-bis(4-fluorophenyl)tetrahydro-1H-oxazolo[3,4-c]oxazol-7a-yl)methanol from bovine microtubule at 40 uM. In outline: (§2)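 Competitive binding: microtubules were formed from bovine brain microtubule protein (2 mg/mL) in PEM buffer with 0.5 mM GTP. Conditions were 100 μM tritiated compound with 0–40 μM paclitaxel, or 20 μM [3H]paclitaxel with 0–400 μM competitor, at 37 °C for 10 min. Pellets were spun at 100000g for 4 min, dissolved in 0.1 M NaOH, and radioactivity and protein were measured.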

For data set [6], the species on record is Bos taurus. As to the kind of experiment: Induction of bovine tubulin assembly assessed as microtubule formation at 25 uM after 30 mins by DAPI staining-based fluorescence assay in absence of GTP. The method, boiled down:
(§3)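 DAPI fluorescence assembly assay: bovine brain microtubule protein (containing MAPs) at 2 mg/mL in PEM buffer (0.1 M PIPES, 1 mM MgSO4, 1 mM EGTA, pH 6.9), 4% DMSO and 10 μM DAPI, without GTP, with varying compound concentrations. Plates were incubated 30 min at 37 °C and fluorescence was read. Values were corrected for a no-compound control and expressed relative to the maximum given by 25 μM paclitaxel.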

The species named for data set [7] is Bos taurus. The data set can be described thus: Induction of bovine tubulin assembly assessed as microtubule formation at 100 uM after 30 mins by DAPI staining-based fluorescence assay in absence of GTP. In outline: as §3
Data set [8] is filed under the species Bos taurus. As to the kind of experiment: Stabilization of bovine microtubule against cold-induced […] assessed as pelleted protein level at 400 uM by centrifugation assay.
Data set [9] has as its system Cortical neurone. The data set can be described thus: Neuroprotective effect against H2O2-induced cell death in Sprague-Dawley rat cortical neuron at 100 nM treated 2 hrs before H2O2 challenge measured after 48 hrs by propidium iodide staining-based fluorescence microscopy. It counts as functional.
Data set [10] in a line: Apparent passive permeability from luminal to abluminal side of BBMEC at 10 uM up to 1.5 hrs. The settings on record: cattle. It counts as ADME, Bos taurus. The method, boiled down: (§4)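 Bovine brain microvessel endothelial cell monolayers, confluent on 0.4 μm polycarbonate membranes coated with collagen and fibronectin, mounted in side-by-side diffusion chambers with PBSA. The donor side (luminal or abluminal) received 10 μM unlabeled compound plus trace tritiated compound. Receiver samples were taken at time points up to 90 min and counted by liquid scintillation.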

The species entered for data set [11] is Bos taurus. As to the kind of experiment: Induction of bovine tubulin assembly assessed as formation of pelleted protein at 100 to 400 uM after 30 mins by centrifugation assay relative to paclitaxel in presence of GTP.
The subject of data set [12] is Cortical neurone. The data set can be described thus: Neuroprotective effect against staurosporine-induced cell death in Sprague-Dawley rat cortical neuron at 100 nM treated 2 hrs before staurosporine challenge measured after 48 hrs by propidium iodide staining-based fluorescence microscopy. It is filed as functional.
Data set [13] can be described thus: Apparent passive permeability from abluminal to luminal side of BBMEC at 10 uM up to 1.5 hrs. It is filed as ADME, Bos taurus. The conditions noted are these: cattle. In outline: as §4
For data set [14], the species on record is Bos taurus. As to the kind of experiment: Induction of bovine tubulin assembly assessed as microtubule formation at 200 to 400 uM after 30 mins by DAPI staining-based fluorescence assay in absence of GTP. In outline: as §3
For data set [15], the system named is Cortical neurone. As to the kind of experiment: Neuroprotective effect against thapsigargin-induced cell death in Sprague-Dawley rat cortical neuron at 100 nM treated 2 hrs before thapsigargin challenge measured after 48 hrs by propidium iodide staining-based fluorescence microscopy. It counts as functional.
Data set [16] concerns Cortical neurone. The data set can be described thus: Neuroprotective effect against paraquat-induced cell death in Sprague-Dawley rat cortical neuron at 100 nM treated 2 hrs before paraquat challenge measured after 48 hrs by propidium iodide staining-based fluorescence microscopy. It is filed as functional.
Data set [17] is filed under the species Bos taurus. As to the kind of experiment: Displacement of [3H]paclitaxel from bovine microtubule at 400 uM. In outline: as §2
For data set [18], the species on record is Bos taurus. The data set can be described thus: Induction of P-gp-mediated rhodamine 123 uptake in BBMEC at 1 to 50 uM. The method, boiled down: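 Primary bovine brain microvessel endothelial cells in 24-well plates were rinsed and equilibrated 10 min in warm PBSA. They were preincubated 30 min at 37 °C with compound at 1–50 μM, then given 5 μM rhodamine 123 for 2 h. Cells were rinsed with ice-cold PBS and lysed in 0.5% Triton X-100/0.2 M NaOH. Rhodamine 123 fluorescence was normalized to BCA protein. Cyclosporine A served as positive control.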

The test system of data set [19] is Cortical neurone. The data set can be described thus: Neuroprotective effect against beta-amyloid (1-42)-induced cell death in Sprague-Dawley rat cortical neuron at 0.5 to 60 nM treated 2 hrs before beta-amyloid (1-42) challenge measured after 48 hrs by propidium iodide staining-based fluorescence microscopy. It counts as functional. In outline: as §1

In turn, `OCC12CO[C@H](c3ccc(F)cc3)N1[C@@H](c1ccc(F)cc1)OC2` (relative stereo) returned an EC50 in [1] of 0.05 µM. The result in the data set listed under Bos taurus [2] was Active. Besides, the result in the data set filed under Bos taurus [3] was inactive.
Taken in the same sequence, the figures for `OCC1(CO)COC(c2ccc(F)cc2)N1` (stereo not given) were 0.04 µM, “Active” and “inactive”.
As for `CC(=O)O[C@H]1C(=O)[C@@]2(C)[C@H]([C@H](OC(=O)c3ccccc3)[C@]3(O)C[C@H](OC(=O)[C@H](O)[C@@H](NC(=O)c4ccccc4)c4ccccc4)C(C)=C1C3(C)C)[C@]1(OC(C)=O)CO[C@@H]1C[C@@H]2O`, the Activity in the data set listed under Bos taurus [4] was determined as 79%; in the data set listed under Bos taurus [5] it was 42%; in the data set listed under Bos taurus [6] it was 20%.
For `OC[C@]12CO[C@H](c3ccc(F)cc3)N1[C@H](c1ccc(F)cc1)OC2`, the EC50 in data set [1] was determined as 0.005 µM. Besides, the outcome in the data set filed under Bos taurus [7], with Cortical neurone [9], in the data set filed under Bos taurus [2], with Cortical neurone [12], in the data set with Cortical neurone [15] and with Cortical neurone [16] was Active. The result in the data set on Cortical neurone [19] was Active. The Activity turned out to be 9% in the data set listed under Bos taurus [8], 10% in the data set filed under Bos taurus [11] and 40% in the data set filed under Bos taurus [17]. Moreover, the apparent permeability coefficient (Papp) at 1.5 h, 10 µM amounted to 286 ×10⁻⁶ cm/s in data set [10] and 244 ×10⁻⁶ cm/s in data set [13]. Besides, the outcome in the data set listed under Bos taurus [14], in the data set filed under Bos taurus [18] and in the data set filed under Bos taurus [3] was inactive.
